We go through 23 molecules from ChEMBL document CHEMBL1136969, “Synthesis of novel 2-alkoxy-3-amino-3-arylpropan-1-ols and 5-alkoxy-4-aryl-1,3-oxazinanes with antimalarial activity” (J Med Chem, 2009).

As a reminder, the IC50 is the concentration at which inhibition is half-maximal. Higher therefore signals a need for much substance. The term IC90 denotes the concentration at which the effect reaches the 90% level. Lower therefore signals greater potency.

The subject of one data set is Plasmodium falciparum. Put plainly: Antiplasmodial activity after 48 hrs against chloroquine-sensitive Plasmodium falciparum D10 infected human erythrocytes by LDH reporter assay. In kind it is functional, organism-based. The note with it: D10, 48 h. A digest of the protocol:
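Asexual erythrocytic P. falciparum D10 (CQ-sensitive) kept in continuous culture (modified Trager–Jensen); growth read by parasite lactate dehydrogenase assay (modified Makler). Samples from 2 mg/mL stocks in 10% DMSO, sonicated, suspensions allowed; tested from 100 µg/mL in 2-fold serial dilutions in complete medium, 10 concentrations down to 0.2 µg/mL. Chloroquine reference from 100 ng/mL. Duplicate, one occasion; IC50 from full dose-response.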
A general note: In a reporter assay the amount or activity of a reporter protein is the signal.

Data set [1] deals with CHO. Put plainly: Cytotoxicity against CHO cells by MTT assay. As to conditions: Cricetulus griseus. Format: cell-based. Put shortly:
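MTT colorimetric growth/survival assay. Samples from 2 mg/mL stocks in 10% methanol or 10% DMSO, suspensions allowed, stored at -20 °C; 10-fold serial dilutions in complete medium, six concentrations. Emetine reference from 100 µg/mL down to 0.001 µg/mL. Triplicate, one occasion; IC50 by nonlinear dose-response curve fitting.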
Background: Tetrazolium dyes change colour on reduction, which living cells bring about.

Data set [2] is described as follows: Selectivity index, ratio of IC50 for CHO cells to IC50 for chloroquine-sensitive Plasmodium falciparum D10. Format: toxicity, cell-based. As to conditions: hamster, read-out: Ratio IC50.
In data set [3] the test system is CHO. The data set can be described thus: Cytotoxicity against CHO cells at 100 ug/mL by MTT assay. Format: cell-based, Cricetulus griseus. As to conditions: chinese hamster.

`CCCN[C@@H](c1ccccc1)[C@H](CO)Oc1ccccc1` yielded an IC50 in the data set with Plasmodium falciparum of 85.2 µM.

As for `CCCN[C@@H](c1ccc(C)cc1)[C@H](CO)Oc1ccccc1`, in the data set with Plasmodium falciparum, the IC50 was found to be 13.7 µM and the IC90 was determined as 252 µM. Also, the midpoint of inhibition in the data set with CHO [1], the IC50, lay at 326 µM. The selectivity ratio in data set [2] is 23.8. On to `CCCN[C@@H](c1ccc(OC)cc1)[C@H](CO)Oc1ccccc1`, for which, in the data set on Plasmodium falciparum, half-maximal inhibition (IC50) required 16.4 µM and the 90% effect concentration (IC90) is 47.8 µM. For the same molecule, in the data set on CHO [1], the IC50 came to 145 µM. In data set [2], the selectivity ratio turned out to be 8.8. Regarding `CCCN1COC[C@@H](Oc2ccccc2)[C@H]1c1ccc(OC)cc1`, the IC50 in the data set with Plasmodium falciparum is 87.1 µM. In the data set on Plasmodium falciparum, `CCCN[C@@H](c1cccc(OC)c1)[C@H](CO)Oc1ccccc1` registered a half-maximal inhibitory concentration (IC50) of 25.2 µM and a 90% effect concentration (IC90) of 102 µM. In the data set with Plasmodium falciparum, `OC[C@H](OCc1ccccc1)[C@H](Nc1ccccc1)c1ccc(Cl)cc1` (relative stereo) returned a half-maximal inhibitory concentration (IC50) of 6.36 µM and a 90% effect concentration (IC90) of 12.5 µM. Besides, the Activity entry in the data set with CHO [3] was “Non-toxic”. Take `OC[C@H](OCc1ccccc1)[C@@H](NCc1ccccc1)c1ccccc1Br` (relative stereo): in the data set on Plasmodium falciparum, the midpoint of inhibition, the IC50, lay at 10.5 µM and the concentration for an effect of 90% (IC90) came out at 43.1 µM. For the same molecule, in the data set on CHO [3], the Activity entry is on record as “Non-toxic”. Turning to `CC(C)N[C@@H](c1ccccc1)[C@H](CO)OCc1ccccc1` (relative stereo), in the data set with Plasmodium falciparum, the concentration for half-maximal inhibition (IC50) came out at 45.9 µM and the 90% effect concentration (IC90) worked out at 165 µM.

Turning to `OC[C@H](Oc1ccccc1)[C@@H](NCc1ccccc1)c1ccccc1F` (relative stereo), in the data set on Plasmodium falciparum, the half-inhibitory concentration (IC50) was 25.1 µM and the IC90 was 223 µM. Molecule `CC(C)N1COC[C@@H](OCc2ccccc2)[C@H]1c1ccccc1` (relative stereo) registered an IC50 with Plasmodium falciparum of 66.3 µM. Turning to `Cc1ccc([C@@H]2[C@H](OCc3ccccc3)COCN2CC(C)C)cc1` (relative stereo), the IC50 in the data set with Plasmodium falciparum came out at 30.3 µM. Take `Cc1ccc([C@H](NCC(C)C)[C@H](CO)OCc2ccccc2)cc1` (relative stereo): in the data set on Plasmodium falciparum, the IC50 amounted to 15.3 µM and the 90% effect level (IC90) was put at 70.8 µM. 144 µM corresponded to half-maximal inhibition with CHO [1] (IC50). In addition, the selectivity ratio in data set [2] came to 9.4. Regarding `Clc1ccc([C@@H]2[C@H](OCc3ccccc3)COCN2c2ccccc2)cc1` (relative stereo), in the data set on Plasmodium falciparum, it took 19.4 µM to reach half-maximal inhibition (IC50) and the 90% effect level (IC90) was put at 138 µM. `COc1cccc([C@@H](NC2CCCCC2)[C@H](CO)OC)c1` (relative stereo) came in with a half-inhibitory concentration (IC50) in the data set on Plasmodium falciparum of 175 µM. For the molecule `Fc1ccccc1[C@@H]1[C@H](Oc2ccccc2)COCN1Cc1ccccc1` (relative stereo), in the data set on Plasmodium falciparum, the IC50 turned out to be 16.8 µM and it took 118 µM to reach the 90% level (IC90). Further, the Activity result in the data set on CHO [3] is recorded as “Non-toxic”.

Molecule `CCCN1COC[C@@H](Oc2ccccc2)[C@H]1c1ccccc1` (relative stereo) showed an IC50 in the data set with Plasmodium falciparum of 84.9 µM. The same measure, in the same setting: with `CO[C@@H]1COCN(C(C)(C)C)[C@@H]1c1ccc(C)cc1` (relative stereo) the figure was 121 µM.

In the data set with Plasmodium falciparum, `Brc1ccccc1[C@@H]1[C@H](OCc2ccccc2)COCN1Cc1ccccc1` (relative stereo) registered an IC50 of 14.1 µM and an IC90 of 38.6 µM. Also, the Activity entry in the data set with CHO [3] is on record as “Non-toxic”. In the data set with Plasmodium falciparum, `COc1cccc([C@@H]2[C@H](OC)COCN2C2CCCCC2)c1` (relative stereo) had an IC50 of 42.6 µM. Still for that read-out and setting: with `Cc1ccc([C@@H]([C@H](CO)OCc2ccccc2)N(C)CC(C)C)cc1` (relative stereo) the figure was 82 µM; with `CCCN1COC[C@@H](Oc2ccccc2)[C@H]1c1ccc(C)cc1` (relative stereo), 129 µM. For the molecule `CCN(CC)CCCC(C)Nc1ccnc2cc(Cl)ccc12` (centres undefined) [CHLOROQUINE], the IC90 with Plasmodium falciparum worked out at 0.067 µM. For the molecule `CC[C@H]1CN2CCc3cc(OC)c(OC)cc3[C@@H]2C[C@@H]1C[C@H]1NCCc2cc(OC)c(OC)cc21` [EMETINE], the IC50 in the data set on CHO [1] is 0.108 µM.
